Reference: PubChem BioAssay AID602220 (Southern Research Specialized Biocontainment Screening …, 2012)
The source made the active and inactive calls.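 Rule for the calls: active = at least 30% inhibition of the enzyme at any tested dose; inactive = the rest.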

Biological target: M17 leucyl aminopeptidase (Plasmodium falciparum 3D7)
Test: Inhibition of P. falciparum M17 aminopeptidase – biochemical, QFRET, set 2, counter-screen for PfM18AAP inhibitor project, dose response (AID 602220)
Conditions: recombinant PfM17LAP, H-Leu-NHMec fluorogenic cleavage; for inhibition: at 100 µM (top of the series)
In short: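 Test system: purified recombinant PfM17LAP, M17 leucine aminopeptidase of Plasmodium falciparum. Amount: 5 µg/mL enzyme. Schedule: 90 min reaction, room temperature. Technique: fluorescence of released NHMec, excitation 370 nm, emission 460 nm. Read-out basis: IC50 from 4-parameter fit of % inhibition, bounds fixed 0–100%. Control set: full reaction and no-enzyme background wells. Repeats: triplicate.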

Structure (SMILES) | IC50 | inhibition
CCc1ccc(NC(=O)Cc2nc(-c3ccc(O)c(O)c3)cs2)cc1 | 57.8 µM | 
Oc1ccc(-c2csc(NC3CCCC3)n2)cc1O | 29.8 µM | 
Oc1ccc(CCNc2ccnc3ccccc23)cc1O | 30.1 µM | 
CN1CCN(CCc2ccc(O)c(O)c2)CC1 | 94.3 µM | 
COc1ccc(CCNC(c2ccccc2)c2ccccc2)cc1OC |  | inactive
CN1CCN(c2nc(-c3ccc(O)c(O)c3)cs2)CC1 | 29.4 µM | 
Oc1ccc(-c2csc(Nc3ncccn3)n2)cc1O | 12.3 µM | 
CN1CCN(CCCc2ccc(O)c(O)c2)CC1 | 73.8 µM | 
Oc1ccc(CCNc2c3ccccc3nc3ccccc23)cc1O | 14.2 µM | 
COc1ccc(CCCN2CCN(C)CC2)cc1OC |  | inactive
